# According to ChEMBL document CHEMBL1158389, “Highly twisted adamantyl arotinoids: synthesis, antiproliferative effects and RXR transactivation profiles” (Eur J Med Chem, 2009):
# Calls of active or inactive are those of the source. No cut-off for these calls is given here.
# Tested on: Jurkat
# Experiment: Induction of apoptosis in human Jurkat T cells assessed as induction of DEVDase activity at 4 uM after 4 hrs by fluorescence assay
# Assay type: functional, cell-based
# In short: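 Jurkat cells (40,000/well, 10^6 cells/mL, RPMI with 0.5% FBS) were treated for 4 h; controls got 0.1% DMSO. Lysis was in CE buffer (PIPES pH 7, NP-40, cytochalasin B, protease inhibitors) for 30 min at 4 °C. Lysates were mixed with 2x caspase buffer (HEPES pH 7.4, CHAPS, sucrose) holding 100 μM Ac-DEVD-AFC and incubated at 37 °C for 30 min. AFC was read every 2 min, ex 390/em 510 nm.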
smiles,measurement,value
COCCOCOc1cc(C)c(-c2ccc3cc(C(=O)O)ccc3c2Cl)cc1C12CC3CC(CC(C3)C1)C2,Activity,Active
